Experimental data published in ChEMBL document CHEMBL1148199, “Synthesis, conformational analysis, and cytotoxicity of new analogues of the natural cyclodepsipeptide jaspamide” (J Nat Prod, 2004).
Converted amounts (≈) assume the structure as drawn. The source made the active and inactive calls. The rule behind the calls is not given here.

Assays:
[1] = test system: A10; experiment: Effect on cell morphology in rat A10 cells assessed as microfilaments depolymerization by immunofluorescence assay; assay type: functional, cell-based
Procedure, shortened: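 A-10 rat smooth muscle cells grown to near-confluency on glass coverslips and exposed to compounds at micromolar amounts for 24 h. Jaspamide served as positive control. Microfilaments stained with monoclonal anti-β-actin, then fluorescein-conjugated anti-mouse IgG. Read-out: actin aggregation and cellular aberrations such as binucleated cells.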

[2] = test system: T-24; experiment: Antiproliferative activity against human T24 cells after 48 hrs by SRB assay; assay type: functional, cell-based; conditions: T-24, 48 h
Procedure, shortened: (§1)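 Human cell lines (T24 bladder carcinoma, MCF-7, NCI/ADR) kept in RPMI-1640 with 10% FBS and 50 μg/mL gentamycin at 37 °C, 5% CO2. Plated at ~15% confluency and left 24 h to attach. Treated in triplicate with varying concentrations for 48 h. Survival measured by sulforhodamine B binding as % of control cultures. IC50 is the concentration giving 50% inhibition of proliferation.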

[3] = Antiproliferative activity against multidrug-resistant human NCI/ADR cells expressing p-glycoprotein after 48 hrs by SRB assay; assay type: functional, cell-based; conditions: NCI/ADR-RES; procedure, shortened: as §1
[4] = test system: A10; experiment: Antiproliferative activity against rat A10 cells after 48 hrs by SRB assay; assay type: cell-based; conditions: A10, 48 h
Procedure, shortened: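 A-10 rat aortic smooth muscle cells kept in α-MEM with 10% FBS and 50 μg/mL gentamycin at 37 °C, 5% CO2. Seeded at ~15% confluency, 24 h recovery, then triplicate 48 h exposure to a concentration series. SRB binding read against control cultures. IC50 is the concentration causing 50% inhibition of proliferation.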

[5] = test system: A10; experiment: Effect on cell morphology in rat A10 cells assessed microtubule depolymerization by immunofluorescence assay; assay type: functional, cell-based
Procedure, shortened: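 Near-confluent A-10 cells on glass coverslips treated with compounds at micromolar amounts for 24 h. Microtubules immunostained with monoclonal anti-β-tubulin followed by fluorescein-conjugated anti-mouse IgG and examined for changes in the microtubule network.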

[6] = test system: MCF7; experiment: Antiproliferative activity against human MCF7 cells after 48 hrs by SRB assay; conditions: MCF7, 48 h
[7] = test system: A10; experiment: Effect on cell morphology in rat A10 cells assessed as actin aggregation at 0.85 nM by immunofluorescence assay; assay type: functional, cell-based
Procedure, shortened: (§2)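 A-10 rat aortic smooth muscle cells were grown to near-confluency on glass coverslips and treated for 24 h. Microfilaments were stained with monoclonal anti-β-actin followed by fluorescein-conjugated anti-mouse IgG. Actin aggregation was scored by immunofluorescence microscopy. Microtubules were stained in parallel samples with anti-β-tubulin and the same secondary antibody.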

[8] = test system: A10; experiment: Effect on cell morphology in rat A10 cells assessed as actin aggregation at 23 nM by immunofluorescence assay; assay type: functional, cell-based; procedure, shortened: as §2

IC50 [6] | SMILES | Activity [1] | IC50 [2] | IC50 [3] | IC50 [4] | Activity [5] | Activity [7] | Activity [8]
1.8 µg/mL (≈ 3.83 µM) | CC(C)[C@@H]1NC(=O)[C@@H](Cc2c[nH]c3ccccc23)NC(=O)[C@H](C)NC(=O)CCCCCNC1=O | inactive | 10.3 µg/mL (≈ 21.9 µM) | 12.5 µg/mL (≈ 26.6 µM) | 2 µg/mL (≈ 4.26 µM) | inactive | – | –
– | C/C1=C\[C@H](C)C[C@H](C)OC(=O)C[C@H](c2ccc(O)cc2)NC(=O)[C@@H](Cc2c(Br)[nH]c3ccccc23)N(C)C(=O)[C@H](C)NC(=O)[C@@H](C)C1 | – | – | – | – | – | Active | Active
> 100 µg/mL | CC(C)[C@@H]1NC(=O)[C@@H](Cc2c[nH]c3ccccc23)NC(=O)[C@H](C)NC(=O)CCCCCCCNC1=O | inactive | > 100 µg/mL | > 100 µg/mL | > 100 µg/mL | inactive | – | –
3 µg/mL (≈ 5.7 µM) | CC(C)[C@@H]1NC(=O)[C@@H](Cc2c[nH]c3ccccc23)NC(=O)[C@H](C)NC(=O)CCNC(=O)CCCCNC1=O | inactive | 19 µg/mL (≈ 36.1 µM) | 24 µg/mL (≈ 45.6 µM) | 4.3 µg/mL (≈ 8.17 µM) | inactive | – | –
